In ChEMBL document CHEMBL1155267, “Synthesis of novel bioactive derivatives of 3-(4-chlorophenyl)-2-hydrazino-5,6,7,8-tetrahydrobenzo(b)thieno[2,3-d]pyrimidine-4(3H)-ones” (2009):

Legend:
Format in all cases: functional
[1] = system: Mus musculus; assay: Antidepressant activity in Swiss albino mouse at 5 mg/kg, ip after 30 mins by photoactometer method; details: route intraperitoneal
Outline: (§1)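 Swiss albino mice of either sex, 25–40 g, six per group, acclimatised 10 min. Baseline photoactometer counts were taken over 10 min. Dosing was 5 mg/kg i.p. in 1% CMC, with each group serving as its own control. At 20 and 50 min animals entered the chamber, rested 10 min, then counts were taken for 10 min. % depression = (control − decrease in count)/control ×100. Mean ± SEM, n=6.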

[2] = system: Mus musculus; assay: Antidepressant activity in Swiss albino mouse at 5 mg/kg, ip after 60 mins by photoactometer method; details: route intraperitoneal; outline: as §1
[3] = system: Mus musculus; assay: Skeletal muscle relaxant activity in Swiss albino mouse assessed as number of falls form rotarod at 5 mg/kg, ip after 30 mins by rotarod method relative to Diazepam; set-up: scale not given: the % may be the effect or the level left; details: route intraperitoneal
Outline: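 Mice 25–40 g, six per group, were dosed at 5 mg/kg in 1% CMC, with each group serving as its own control. Falls per min on the Rotarod were recorded before dosing and 30 min after. % relaxation = (mean increase in falls − mean control)/mean control ×100. Mean ± SEM, n=6.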

[4] = system: Mus musculus; assay: Anticonvulsant activity in Swiss albino mouse assessed as protection against PTZ-induced clonic convulsions at 9 mg/kg, ip administered after 30 mins PTZ challenge measured for 20 mins; details: route intraperitoneal
Outline: (§2)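 Groups of six mice got the test suspension in 1% CMC i.p. at the stated dose. After 30 min they received aqueous PTZ 85 mg/kg s.c. and were watched for 20 min for clonic convulsions. The result is the percentage of animals protected.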

[5] = system: Mus musculus; assay: Anticonvulsant activity in Swiss albino mouse assessed as protection against PTZ-induced clonic convulsions at 10 mg/kg, ip administered after 30 mins PTZ challenge measured for 20 mins; details: route intraperitoneal; outline: as §2
[6] = system: Mus musculus; assay: Anticonvulsant activity in Swiss albino mouse assessed as protection against PTZ-induced clonic convulsions at 8 mg/kg, ip administered after 30 mins PTZ challenge measured for 20 mins; details: route intraperitoneal; outline: as §2
[7] = system: Mus musculus; assay: Anticonvulsant activity in Swiss albino mouse assessed as protection against PTZ-induced clonic convulsions administered after 30 mins PTZ challenge measured for 20 mins
Outline: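 Mice (groups of six) got the test suspension in 1% CMC i.p., then 30 min later aqueous PTZ 85 mg/kg s.c. Clonic convulsions were watched for 20 min. The number of animals protected per group served as the percentage response for calculating ED50.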

[8] = system: Mus musculus; assay: Anticonvulsant activity in Swiss albino mouse assessed as protection against PTZ-induced clonic convulsions at 5 mg/kg, ip administered after 30 mins PTZ challenge measured for 20 mins; details: route intraperitoneal; outline: as §2
[9] = system: Mus musculus; assay: Anticonvulsant activity in Swiss albino mouse assessed as protection against PTZ-induced clonic convulsions at 6 mg/kg, ip administered after 30 mins PTZ challenge measured for 20 mins; details: route intraperitoneal; outline: as §2
[10] = system: Mus musculus; assay: Anticonvulsant activity in Swiss albino mouse assessed as protection against PTZ-induced clonic convulsions at 7 mg/kg, ip administered after 30 mins PTZ challenge measured for 20 mins; details: route intraperitoneal; outline: as §2
[11] = system: Mus musculus; assay: Anticonvulsant activity in Swiss albino mouse assessed as protection against PTZ-induced clonic convulsions at 4 mg/kg, ip administered after 30 mins PTZ challenge measured for 20 mins; details: route intraperitoneal; outline: as §2
[12] = system: Mus musculus; assay: Anticonvulsant activity in Swiss albino mouse assessed as protection against PTZ-induced clonic convulsions at 11 mg/kg, ip administered after 30 mins PTZ challenge measured for 20 mins; details: route intraperitoneal; outline: as §2

Row | Structure (SMILES) | Activity [1] [%] | Activity [2] [%] | Activity [3] [%] | Activity [4] [%] | Activity [5] [%] | Activity [6] [%] | ED50 [7] [mg/kg] | Activity [8] [%] | Activity [9] [%] | Activity [10] [%] | Activity [11] [%] | Activity [12] [%]
1 | CCc1nnc2n(-c3ccc(Cl)cc3)c(=O)c3c4c(sc3n12)CCCC4 | 71.42 | 83.92 | 105.49 | 66.66 | 100 | 33.33 | 8.5 |  |  |  |  | 
2 | O=c1c2c3c(sc2n2c(S)nnc2n1-c1ccc(Cl)cc1)CCCC3 | 81.71 | 90 | 109.62 |  |  |  | 5.5 | 33.33 | 66.66 | 100 |  | 
3 | Nc1nnc2n(-c3ccc(Cl)cc3)c(=O)c3c4c(sc3n12)CCCC4 | 82.24 | 88.78 | 107.52 |  |  | 100 | 6.73 |  | 16.66 | 66.66 |  | 
4 | CCCc1nnc2n(-c3ccc(Cl)cc3)c(=O)c3c4c(sc3n12)CCCC4 | 78.78 | 90.4 | 116.62 |  |  |  | 4.4 | 83.33 | 100 |  | 16.66 | 
5 | Cc1nnc2n(-c3ccc(Cl)cc3)c(=O)c3c4c(sc3n12)CCCC4 | 75.51 | 82.65 | 102.75 | 33.33 | 83.33 |  | 9.33 |  |  |  |  | 100
6 | CN1C(=O)CN=C(c2ccccc2)c2cc(Cl)ccc21 [DIAZEPAM] | 85.43 | 89.32 |  |  |  |  | 1.18 |  |  |  |  | 
